Data set [1] is described as follows: Stability of the compound in phosphate buffered saline at pH 7.4 assessed as compound hydrolysis at 100 uM within 20 mins by UV-Vis spectrophotometric analysis. The format is physicochemical. The settings on record: buffer, pH 7.4, 20 min.
Data set [2] is described as follows: Stability of the compound in phosphate buffered saline at pH 7.4 assessed as compound hydrolysis at 100 uM up to 24 hrs by UV-Vis spectrophotometric analysis. The conditions noted are these: buffer, pH 7.4, 24 h. The format is physicochemical. In short, it runs like this: (§1)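 Compound at 100 μM dissolved in PBS pH 7.4 or in minimal essential medium. UV-Vis spectra of freshly prepared and 24-h aged solutions kept at ambient temperature were compared.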

Data set [3] can be described thus: Stability of the compound in minimal essential medium assessed as compound hydrolysis at 100 uM at pH 7.4 within 20 mins by UV-Vis spectrophotometric analysis.
A short description of data set [4]: Stability of the compound in minimal essential medium assessed as compound hydrolysis at 100 uM at pH 7.4 up to 24 hrs by UV-Vis spectrophotometric analysis. A digest of the protocol: as §1
Data set [5] is described as follows: Drug metabolism in D2O/5% DMSO-d6 assessed as formation of aldehyde proton of salicylaldehyde at 500 uM after 1 hr by 1H-NMR spectroscopic analysis. The format is physicochemical.
The nature of data set [6]: Drug metabolism in D2O/5% DMSO-d6 assessed as formation of hydrazone proton at 500 uM after 1 hr by 1H-NMR spectroscopic analysis. The format is physicochemical.
Data set [7] concerns ARPE-19. Put plainly: Cytoprotective activity against H2O2-induced toxicity in human ARPE19 cells pretreated for 5 hrs followed by H2O2 addition after 19 hrs by CellTiter-blue assay. The format is functional, cell-based. A digest of the protocol:
(§2)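 ARPE-19 human retinal pigment epithelial cells pre-incubated 5 h with a range of compound concentrations, then given H2O2 at 200 μM. Viability read 19 h after peroxide addition by CellTiter Blue. Expressed as percent of untreated control (100%).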
For orientation: Resazurin is reduced to fluorescent resorufin, in cell work by metabolically active cells.

In data set [8] the test system is ARPE-19. Briefly: Cytotoxicity against human ARPE19 cells assessed as reduction in cell viability up to 100 uM after 72 hrs by CellTiter-blue assay. Format: cell-based. The conditions noted are these: arpe-19, 72 h. In short, it runs like this: (§3)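 Inherent toxicity tested on ARPE-19 cells. Compounds at concentrations up to 100 μM for 72 h. Viability read by CellTiter Blue assay.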

The nature of data set [9]: Drug metabolism in phosphate buffered saline at pH 7.4 assessed as equilibrium hydrolysis constant measured at 1 min interval for 20 mins by UV-vis spectrophotometric method. Format: physicochemical. The settings on record: buffer, pH 7.4, 20 min.
The nature of data set [10]: Stability of the compound in aqueous solvent assessed as parent compound remaining at 100 uM after 24 hrs in presence of H2O2 by 1H-NMR spectrometric method. Format: physicochemical. The conditions noted are these: aqueous solvent with H2O2; read-out: Stability.
The nature of data set [11]: Drug metabolism in phosphate buffered saline at pH 7.4 assessed as formation of isoniazid by measuring elution time at 100 uM after 24 hrs in presence of H2O2 by LC-MS analysis. The format is physicochemical. The conditions noted are these: buffer, pH 7.4, 24 h.
A short description of data set [12]: Drug metabolism in phosphate buffered saline at pH 7.4 assessed as formation of salicylaldehyde by measuring retention time at 100 uM after 24 hrs in presence of H2O2 by LC-MS analysis. Format: physicochemical. The conditions noted are these: buffer, pH 7.4, 24 h.
A short description of data set [13]: Drug metabolism in phosphate buffered saline at pH 7.4 assessed as formation of SIH by measuring elution time at 100 uM after 24 hrs in presence of H2O2 by LC-MS analysis. Format: physicochemical. The settings on record: buffer, pH 7.4, 24 h.
The nature of data set [14]: Stability of the compound in Britton-Robinson buffer at pH 12 assessed as parent compound remaining at 100 uM by UV-vis spectrometric analysis. The conditions noted are these: read-out: Stability. Format: physicochemical.
A short description of data set [15]: Stability of the compound in Britton-Robinson buffer at pH 8 assessed as parent compound remaining at 100 uM by UV-vis spectrometric analysis. The format is physicochemical. The conditions noted are these: read-out: Stability.
A short description of data set [16]: Stability of the compound in Britton-Robinson buffer at pH 10 assessed as parent compound remaining at 100 uM by UV-vis spectrometric analysis. Format: physicochemical. The conditions noted are these: read-out: Stability.
A short description of data set [17]: Stability of the compound in Britton-Robinson buffer at pH 6 assessed as parent compound remaining at 100 uM by UV-vis spectrometric analysis. The format is physicochemical. The settings on record: read-out: Stability.
Data set [18] can be described thus: Stability of the compound in Britton-Robinson buffer at pH 4 assessed as parent compound remaining at 100 uM by UV-vis spectrometric analysis. Format: physicochemical. The settings on record: read-out: Stability.
The nature of data set [19]: Stability of the compound in Britton-Robinson buffer at pH 2 assessed as parent compound remaining at 100 uM by UV-vis spectrometric analysis. Format: physicochemical. The settings on record: read-out: Stability.
The nature of data set [20]: Drug metabolism in D2O/5% DMSO-d6 assessed as pinacol dissociation by measuring formation of boronic acid form of BASIH at 500 uM after 1 hr by 1H-NMR spectroscopic analysis. Format: physicochemical.
The nature of data set [21]: Drug metabolism in DMSO-d6 assessed as formation of pinacol boronic ester form of BSIH at 10 mM by 1H-NMR spectroscopic analysis. The settings on record: 10000 µM. The format is physicochemical.
Data set [22] can be described thus: Stability of the compound in D2O/5% DMSO-d6 assessed as parent compound remaining at 500 uM after 1 hr by 1H-NMR spectroscopic analysis. The format is physicochemical. The conditions noted are these: read-out: Stability.
A short description of data set [23]: Drug metabolism in DMSO-d6 assessed as formation of hydrazone proton at 10 mM by 1H-NMR spectroscopic analysis. The settings on record: 10000 µM. Format: physicochemical.
Data set [24] in a line: Stability of the compound in phosphate buffered saline assessed as parent compound remaining at 100 uM at pH 7.4 after 20 mins by UV-vis spectrophotometric analysis. The conditions noted are these: read-out: Stability. Format: physicochemical.
Data set [25] is described as follows: Stability of the compound in phosphate buffered saline assessed as parent compound remaining at 500 uM at pH 7.4 after 20 mins by UV-vis spectrophotometric analysis. The format is physicochemical. The conditions noted are these: read-out: Stability.
The nature of data set [26]: Stability of the compound in phosphate buffered saline at pH 7.4 assessed as compound hydrolysis at 100 uM after 24 hrs by UV-Vis spectrophotometric analysis. Format: physicochemical. The conditions noted are these: buffer, pH 7.4, 24 h. In short, it runs like this: as §1
The nature of data set [27]: Stability of the compound in minimal essential medium assessed as compound hydrolysis at 100 uM at pH 7.4 after 24 hrs by UV-Vis spectrophotometric analysis. A digest of the protocol: as §1
Data set [28] can be described thus: Drug metabolism in RPMI media assessed as equilibrium hydrolysis constant at 100 uM. Format: physicochemical.
Data set [29] in a line: Half-life in RPMI media at 100 uM. The format is physicochemical.
Data set [30] is described as follows: Stability of the compound in aqueous solvent at 500 uM after 24 hrs in presence of H2O2 by 1H-NMR spectroscopic analysis. The conditions noted are these: buffer. The format is physicochemical.
Data set [31] is described as follows: Drug level treated with BSIH in DMSO assessed as metabolite formation at 100 uM at pH 7.4 after overnight incubation in presence of H2O2 by UV-vis spectrometric analysis.
Data set [32] has as its system ARPE-19. Briefly: Cytotoxicity against human ARPE19 cells assessed as reduction in cell viability at 100 uM after 72 hrs by CellTiter-blue assay relative to control. The settings on record: arpe-19, 72 h. Format: cell-based. In short, it runs like this:
as §3

Data set [33] is described as follows: Stability of the compound in minimal essential medium assessed as compound hydrolysis at 100 uM within 24 hrs by UV-Vis spectrophotometric analysis.
Data set [34] in a line: Drug level treated with BSIH assessed as metabolite formation at 500 uM after 24 hrs in presence of H2O2 by 1H-NMR spectroscopic analysis.
The subject of data set [35] is ARPE-19. Briefly: Cytoprotective activity against H2O2-induced toxicity in human ARPE19 cells up to 100 uM pretreated for 5 hrs followed by H2O2 addition after 19 hrs by CellTiter-blue assay. The format is functional, cell-based. In short, it runs like this: as §2

Each structure is given as a SMILES string. Active and inactive are the calls of the source. The rule behind the calls is not given here.

For orientation: half-life means the time in which the quantity being followed falls by half. Low values mean fast loss, high ones slow loss.

Regarding `CC1(C)OB(c2ccccc2/C=N/NC(=O)c2ccncc2)OC1(C)C`, the Stability entry was “Unstable” in data set [1], “Stable” in [2], “Unstable” in data set [3] and “Stable” in data set [4]. Also, the Drug metabolism in [5] was 9.9 ppm; in data set [6], “Metabolite_Notdetected”; in data set [20] it was 1.03 ppm; in data set [21], 1.34 ppm; in data set [23], 8.79 ppm. In addition, the values for the Activity entry in data set [7] and in data set [8] were “Dose-dependent effect” and “Non-Toxic”, respectively. Moreover, the K in [9] amounted to 1.5 ×10⁻⁵ M. Besides, the remaining at 24 h, 100 µM in data set [10] worked out at 25%. In addition, the Time in [11] is listed as 2 min; in [13] it was 13 min. The Retention_time in data set [12] is on record as 12 min. The remaining at 100 µM in data set [14] was found to be 50%; in data set [15], 65%; in data set [16], 67%; in data set [17], 36%; in data set [18], 26%; in [19] it was 9%. In data set [22], the remaining at 1 h, 500 µM was determined as 80%.

With `O=Cc1ccccc1B(O)O`, the results for the Activity entry in data set [7] and in data set [8] were “Dose-dependent effect” and “Non-Toxic”, respectively.

As to `O=C(N/N=C/c1ccccc1B(O)O)c1ccncc1`, the values for the Stability entry in data set [1] and in data set [2] were “Unstable” and “Stable”, respectively. For the same molecule, the remaining at 20 min, 100 µM in data set [24] is 68%. Further, the remaining at 20 min, 500 µM in data set [25] was found to be 84%.

Consider `O=C(N/N=C/c1ccccc1O)c1ccncc1` [SALINAZID], for which the Stability result in [26] was “Stable”; in data set [27], “Unstable”; in data set [30] it was “Stable”; in [33] it was “Unstable”. Further, the Activity result in [7] was “Dose-dependent effect”; in [32], 30%. The K in data set [28] stood at 5 ×10⁻⁴ M. Further, in data set [29], the half-life at 100 µM was 2.7 h. Besides, the Drug metabolism result in data set [31] is recorded as “Metabolite detected”.

As to `O=Cc1ccccc1O` [SALICYLADEHYDE], the Drug metabolism result in [34] was “Metabolite detected”. In addition, the results for the Activity entry in data set [7] and in [8] were “Dose-dependent effect” and “Non-Toxic”, respectively.

`NNC(=O)c1ccncc1` [ISONIAZID]: in data set [34], the Drug metabolism entry is given as “Metabolite detected”. The result in data set [35] was inactive. In data set [8], the Activity entry is reported as “Non-Toxic”.

For the origin of these results see ChEMBL document CHEMBL4052786, “The hydrolytic susceptibility of prochelator BSIH in aqueous solutions” (Bioorg Med Chem Lett, 2017).
